Shown are actives, neighbours in structure and some others; about 3.5% of the full set was active somewhere.
MrgX1 allo act = allosterically activates human MrgX1 receptor signaling; Q96LB2; MrgX1-HEK293, Fluo-4 calcium flux, FDSS; hits give high values; B-score at 10 µM; hit rate 0.63% among 310,000; AID 588675;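 active = plate-corrected calcium response at least 3 library SD above typical, normal starting fluorescence, not activating the receptor alone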;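 note: compound read alongside a low EC10 to EC30 dose of BAM8-22 agonist; peak minus trough fluorescence over baseline measured at the second addition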
Target sequence (Q96LB2 whole entry, looked up): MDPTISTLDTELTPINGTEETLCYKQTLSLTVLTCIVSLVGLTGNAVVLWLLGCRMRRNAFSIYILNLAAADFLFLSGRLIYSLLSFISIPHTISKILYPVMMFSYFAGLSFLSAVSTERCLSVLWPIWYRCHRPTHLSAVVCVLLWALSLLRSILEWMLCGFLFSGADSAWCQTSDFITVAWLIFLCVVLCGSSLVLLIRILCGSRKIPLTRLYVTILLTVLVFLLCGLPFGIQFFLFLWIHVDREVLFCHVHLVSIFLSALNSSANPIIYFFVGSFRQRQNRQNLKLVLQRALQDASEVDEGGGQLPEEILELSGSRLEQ
MrgX1 agonist = agonists of human MrgX1 receptor; MrgX1-HEK293 cells, Fluo-4 calcium fluorescence, agonist mode; hits give high values; hit rate 0.44% among 310,000; B-score at 10 µM; Q96LB2;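 active = calcium response B-score plate-corrected fluorescence ratio at least 3 library SD, with starting fluorescence B-score inside 5 SD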
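Test system: HEK293 cells stably expressing human MrgX1 receptor; Input: fifteen thousand cells per well; Dosing: compound delivered in addition one of three; Schedule: overnight seeding, then 1 h dark dye loading; Technique: Fluo-4 NW calcium fluorescence; Measure: B-scored fluorescence response ratio; Controls: positive and negative controls per plate.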
MrgX1 antag = human MrgX1 receptor antagonism, primary screen; MRGX1-HEK293 calcium flux, Fluo-4, BAM8-22 antagonism; hits give low values; B-score at 10 µM; hit rate 1.3% among 310,000; AID 588676;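 active = calcium-response B-score plate-corrected more than 3 library SD below zero, starting fluorescence within 5 deviations, no agonist response on first addition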;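 note: peak minus trough fluorescence over baseline after final BAM8-22 challenge near maximal dose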
RGS4 inh = human RGS4 inhibition | P49798 | B-score at 10 µM | HEK293 M3R/RGS4 inducible, Fluo-4 calcium flux; hits give high values; triggered by carbachol at its EC20 | AID 463165 | hit rate 0.45% among 310,000;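 active = B-score, a plate-corrected calcium signal, over three deviations above library mean, with baseline fluorescence within five deviations of library mean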;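 note: RGS4 expression induced by doxycycline in cells with stable M3 receptor; B-score is computed from the integrated fluorescence ratio over baseline after carbachol; higher B-score means a larger calcium signal and so more RGS4 inhibition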
Target sequence (P49798 whole entry, looked up): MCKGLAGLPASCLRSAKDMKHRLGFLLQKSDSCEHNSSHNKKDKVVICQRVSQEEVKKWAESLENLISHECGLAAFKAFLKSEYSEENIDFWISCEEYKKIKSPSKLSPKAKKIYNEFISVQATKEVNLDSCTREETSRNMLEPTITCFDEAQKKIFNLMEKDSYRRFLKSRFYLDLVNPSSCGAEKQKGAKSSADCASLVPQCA
RGS4 pot = RGS4 potentiation or activation. HEK293 M3R/inducible RGS4, carbachol calcium flux Fluo4; hits give low values. B-score at 10 µM. hit rate 0.92% among 310,000. AID 463111;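 active = B-score of the integrated calcium signal more than 4 SD below the library mean, with starting fluorescence not abnormally high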;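 note: negative B-score means reduced calcium response which marks RGS4 activation or potentiation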
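Reagent: ECmax carbachol challenge; Test system: M3R-expressing HEK293 line, RGS4 induced by doxycycline; Schedule: overnight RGS4 induction, 30 min dye load 37 °C, 20 min compound RT; Detection: calcium dye Fluo4 fluorescence; Read-out: Agonist-evoked peak-minus-minimum fluorescence over baseline, integrated ratio, B score.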
MrgX1 ant reconf = reconfirmed antagonist of human MrgX1 receptor signaling; MrgX1-HEK293, BAM8-22 calcium flux, Fluo-4; hits give low values; shares compounds with MrgX1 antag; hit rate 19% among 2,300; remaining BAM8-22 calcium response % of control (hits give low values), % at 10 µM;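 active = remaining agonist calcium response no higher than 100% minus 3 SD of agonist-only control wells, with starting fluorescence near control levels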;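 note: agonist BAM8-22 given at a near maximal EC90 to ECmax level; peak minus minimum fluorescence divided by baseline after agonist addition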
HEK293 Ca flux = MrgX1 antagonist counter-screen hit in parental HEK293 cells; hit rate 2% among 4,000; fluorescence ratio F(max-min)/F0 at 10 µM; shares compounds with MrgX1 antag; Fluo-4 calcium fluorescence, FDSS;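 active = duplicate-averaged calcium fluorescence ratio at least three times the standard deviation of buffer wells, a nonspecific response in parental cells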
HEK293 Ca counter = counter-screen for MrgX1 allosteric activators: effect in parental HEK293 cells; shares compounds with MrgX1 antag; parental HEK293 calcium flux, Fluo-4 fluorescence ratio; hits give high values; fluorescence ratio F(max-min)/F0 at 10 µM; hit rate 0.4% among 4,000; AID 624114;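 active = calcium fluorescence ratio, averaged over duplicates, at least 3 SD of the buffer-well ratio, meaning a nonspecific response in receptor-free cells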;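 note: untransfected parental HEK293 lacking MrgX1 used as counterscreen for MrgX1 allosteric activators; fluorescence change taken during the second addition on a kinetic imager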
HEK293 Ca cntr2 = activity in parental HEK293 cells lacking MrgX1 receptor; hit rate 8.7% among 4,000; Fluo-4 calcium fluorescence (FDSS); hits give high values; shares compounds with MrgX1 antag; fluorescence ratio F(max-min)/F0 at 10 µM;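 active = calcium fluorescence ratio at least three times the spread of buffer wells, meaning a non-specific response in parental cells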
Numbers without * were called inactive.

For CCOc1ccccc1N1CCN(C(=O)CCCN2C(=O)c3cccc4cccc(c34)C2=O)CC1 the results were MrgX1 allo act inactive, MrgX1 agonist inactive, MrgX1 antag -5.5*, RGS4 inh inactive, RGS4 pot inactive, MrgX1 ant reconf inactive, HEK293 Ca flux inactive, HEK293 Ca counter inactive and HEK293 Ca cntr2 inactive.
For Cc1ccnc(Nc2nc(-c3ccc(Cl)cc3)cs2)c1 the results were MrgX1 allo act inactive, MrgX1 agonist inactive, MrgX1 antag inactive, RGS4 inh inactive and RGS4 pot inactive.
`COCCNC(=O)C1CC2Cn3c(nc4cc(Cl)c(Cl)cc43)C2N1C` (centres undefined) gave MrgX1 allo act inactive, MrgX1 agonist inactive, MrgX1 antag -5.5*, RGS4 inh inactive, RGS4 pot inactive, MrgX1 ant reconf inactive, HEK293 Ca flux inactive, HEK293 Ca counter inactive and HEK293 Ca cntr2 inactive.
For Nn1c(Cc2cccc3ccccc23)nnc1SCc1c(F)cccc1Cl the results were MrgX1 allo act inactive, MrgX1 agonist inactive, MrgX1 antag inactive, RGS4 inh inactive and RGS4 pot inactive.
For O=C(CCNS(=O)(=O)c1ccccc1)OCC(=O)c1ccc(Br)cc1 the results were MrgX1 allo act inactive, MrgX1 agonist inactive, MrgX1 antag inactive, RGS4 inh inactive and RGS4 pot inactive.
CC1=C(C(=O)Nc2ccccc2)C(c2ccco2)C(C#N)=C(SCC(=O)OC(C)C)N1 (centres undefined) was read as MrgX1 allo act inactive, MrgX1 agonist inactive, MrgX1 antag -11*, RGS4 inh inactive, RGS4 pot inactive, MrgX1 ant reconf inactive, HEK293 Ca flux inactive, HEK293 Ca counter inactive and HEK293 Ca cntr2 inactive.
`CCn1c(SCC(=O)NC2CCCCC2)nnc1C(CO)NC(=O)c1ccccc1` (centres undefined) gave MrgX1 allo act inactive, MrgX1 agonist inactive, MrgX1 antag inactive, RGS4 inh inactive and RGS4 pot inactive.
For NC(=S)Nc1ccc(Cl)cc1Cl the results were MrgX1 allo act inactive, MrgX1 agonist inactive, MrgX1 antag -6.5*, RGS4 inh inactive, RGS4 pot inactive, MrgX1 ant reconf inactive, HEK293 Ca flux inactive, HEK293 Ca counter inactive and HEK293 Ca cntr2 inactive.
`CN1CCN(S(=O)(=O)c2cccc(C(=O)Nc3sc4c(c3-c3nc5ccccc5[nH]3)CCCC4)c2)CC1` gave MrgX1 allo act inactive, MrgX1 agonist inactive, MrgX1 antag -5.5*, RGS4 inh inactive, RGS4 pot inactive, MrgX1 ant reconf 55%*, HEK293 Ca flux inactive, HEK293 Ca counter inactive and HEK293 Ca cntr2 inactive.
COc1ccc(CCNc2ncnc3c2oc2ccccc23)cc1OC was read as MrgX1 allo act inactive, MrgX1 agonist inactive, MrgX1 antag -4.6*, RGS4 inh inactive, RGS4 pot inactive, MrgX1 ant reconf 43%*, HEK293 Ca flux inactive, HEK293 Ca counter inactive and HEK293 Ca cntr2 inactive.
For CCOc1cc(/C=C2/SC(=S)N(Cc3ccccc3)C2=O)ccc1O the results were MrgX1 allo act inactive, MrgX1 agonist inactive, MrgX1 antag inactive, RGS4 inh inactive and RGS4 pot inactive.
`Cc1c(C=N)c(O)n(C)c(=O)c1C#N` gave MrgX1 allo act inactive, MrgX1 agonist inactive, MrgX1 antag inactive, RGS4 inh inactive and RGS4 pot inactive.
For Cc1ccccc1OCCN(C#N)c1nc(N(C)C)nc(N(C)C)n1 the results were MrgX1 allo act inactive, MrgX1 agonist inactive, MrgX1 antag -4.9*, RGS4 inh inactive, RGS4 pot inactive, MrgX1 ant reconf inactive, HEK293 Ca flux inactive, HEK293 Ca counter inactive and HEK293 Ca cntr2 inactive.
O=C(COc1cccc(C(F)(F)F)c1)NCC(c1ccco1)N1CCCCC1 (centres undefined) was read as MrgX1 allo act inactive, MrgX1 agonist inactive, MrgX1 antag inactive, RGS4 inh inactive and RGS4 pot inactive.
N#CCC(=O)N/N=C/c1cn(Cc2ccccc2C#N)c2ccccc12 was read as MrgX1 allo act inactive, MrgX1 agonist inactive, MrgX1 antag inactive, RGS4 inh inactive and RGS4 pot inactive.
Screening Cc1cc(C)cc(NC(=O)CSCc2cc(=O)n3ccsc3n2)c1 returned MrgX1 allo act inactive, MrgX1 agonist inactive, MrgX1 antag inactive, RGS4 inh inactive and RGS4 pot inactive.
O=C(C1CCCCC1)N1CCN(c2ccnc3cc(Cl)ccc23)CC1 was read as MrgX1 allo act inactive, MrgX1 agonist inactive, MrgX1 antag -12*, RGS4 inh inactive, RGS4 pot inactive, MrgX1 ant reconf inactive, HEK293 Ca flux inactive, HEK293 Ca counter inactive and HEK293 Ca cntr2 inactive.
Cc1cccc(NC(=O)CNC(=O)c2ccc3c(c2)OCO3)n1 was read as MrgX1 allo act inactive, MrgX1 agonist inactive, MrgX1 antag -9.4*, RGS4 inh inactive, RGS4 pot inactive, MrgX1 ant reconf inactive, HEK293 Ca flux inactive, HEK293 Ca counter inactive and HEK293 Ca cntr2 inactive.
Screening Cn1c(CCC(=O)OCC(=O)NCC(F)(F)F)nc(=O)c2ccccc21 returned MrgX1 allo act inactive, MrgX1 agonist inactive, MrgX1 antag -5.6*, RGS4 inh inactive, RGS4 pot inactive, MrgX1 ant reconf inactive, HEK293 Ca flux inactive, HEK293 Ca counter inactive and HEK293 Ca cntr2 inactive.
`CCOC(=O)c1c(-c2ccc(C)cc2)csc1NC(=O)C1CC=CCC1C(=O)O` (centres undefined) gave MrgX1 allo act inactive, MrgX1 agonist inactive, MrgX1 antag inactive, RGS4 inh inactive and RGS4 pot inactive.
`COc1ccc(CCNC(=O)c2coc(=O)c(Br)c2)cc1` gave MrgX1 allo act inactive, MrgX1 agonist inactive, MrgX1 antag inactive, RGS4 inh inactive and RGS4 pot inactive.
`COC(=O)CCn1nnc(-c2cccs2)n1` gave MrgX1 allo act inactive, MrgX1 agonist inactive, MrgX1 antag -6.8*, RGS4 inh inactive, RGS4 pot inactive, MrgX1 ant reconf 75%*, HEK293 Ca flux inactive, HEK293 Ca counter inactive and HEK293 Ca cntr2 inactive.

From PubChem BioAssay
